For 8 molecules, half-life and Diffusion results are on record in ChEMBL document CHEMBL1124025, “(Acyloxy)alkyl carbamates as novel bioreversible prodrugs for amines: increased permeation through biological membranes” (J Med Chem, 1988).

Data set [1] can be described thus: Hydrolysis half-life at 37 degree C in phosphate buffer at pH 7.4. The class given is ADME. In short, it runs like this:
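Done as for the plasma runs but in pH 7.4 Sorensen's buffer at 37 °C. 0.1–0.2 mg prodrug added from a small DMSO drop, sampled at time points, and analysed by direct-injection HPLC for prodrug loss and/or parent amine formation. External-standard quantitation.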

Data set [2] in a line: Hydrolysis half-life at 37 degree C in rat plasma. The class given is ADME. In short, it runs like this: (§1)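 0.1–0.2 mg prodrug in a small drop of DMSO, mixed with 1 mL plasma held at 37 °C in a thermostated water bath. Samples drawn at intervals and injected directly onto HPLC to follow loss of prodrug and/or appearance of the parent amine; concentrations by external standard from peak areas. Half-life derived from the time course.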

A short description of data set [3]: Hydrolysis half-life at 37 degree C in dog plasma. The class given is ADME, Canis lupus familiaris. An outline of the steps: as §1
Data set [4] is filed under the species Rattus norvegicus. Put plainly: Percent diffusion through fuzzy rat skin after 48 h of incubation. The conditions noted are these: in vitro. The format is ADME. An outline of the steps:
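Whole ventral and dorsal skin from 8-week fuzzy rats (about 250 g) mounted in diffusion cells. Receptor was pH 7.0 phosphate-buffered 0.15 M NaCl with 22 ppm gentamicin. Ethanolic test solution spread on the skin surface. Cells occluded at 32 °C, stirred at 150 rpm, and 0.2 mL sampled with buffer replacement over 48 h. HPLC/UV quantitation; run in triplicate.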

On to `CC(=O)OCOC(=O)N(CC(O)COc1nsnc1N1CCOCC1)C(C)(C)C` (stereo not drawn), for which the figures for the half-life in data set [1], in data set [2] and in data set [3] were 23.5 h, 3 min and 9.7 min, respectively. For the same molecule, the Diffusion in data set [4] is 0.53%.

With `CC(=O)OC(C)OC(=O)N(CC(O)COc1cccc2ccccc12)C(C)C` (stereo not drawn), the half-life (as a rule, how long it takes for the measured level to halve) in data set [1] is 44.5 h; in data set [2] it was 3 min. The molecule also came in with a Diffusion in data set [4] of 0.45%.

`CC(=O)OC(C)OC(=O)N(CC(O)COc1ccc(CC(N)=O)cc1)C(C)C` (stereo not drawn): the Diffusion in data set [4] is recorded as 0.49%.

The molecule `CC(=O)OC(C)OC(=O)N(CC(O)COc1cccc2[nH]ccc12)C(C)C` (stereo not drawn) gave a Diffusion in data set [4] of 0.35%.

Regarding `CC(C)NCC(O)COc1ccc(CC(N)=O)cc1` (stereo not drawn) [ATENOLOL], in data set [4], the Diffusion amounted to 0.13%.

`CC(C)NCC(O)COc1cccc2[nH]ccc12` (stereo not drawn) [PINDOLOL]: the Diffusion in data set [4] is on record as 0.03%.

Turning to `CC(C)NCC(O)COc1cccc2ccccc12` (stereo not drawn) [PROPRANOLOL], the Diffusion in data set [4] stood at 2.4%.

`CC(C)(C)NC[C@H](O)COc1nsnc1N1CCOCC1` [TIMOLOL]: the Diffusion in data set [4] was determined as 18.14%.
